# Square brackets hold non-standard residues; d marks the D form. Peptide text beside a SMILES is read from it. Hyp = O=C(O)[C@@H]1C[C@@H](O)CN1; Ahx = NCCCCCC(=O)O
# Columns and labels:
# Assay type in all cases: cell-based
# [1] = target: T1, von Hippel-Lindau disease tumor suppressor/Bromodomain-containing protein 4 (Homo sapiens) (UniProt O60885+P40337); assay: PROTAC activity at VHL/His-tagged BDR4 ET domain (601 to 683 residues) (unknown origin) transfected in MCF7 cells assessed as degradation by measuring fold change in remaining BRD4 level at 10 uM incubated for 12 hrs by immunoblotting analysis (reference value: […])
# T1 sequence (P40337 whole entry, looked up, other chains not shown, the tested form may be a part): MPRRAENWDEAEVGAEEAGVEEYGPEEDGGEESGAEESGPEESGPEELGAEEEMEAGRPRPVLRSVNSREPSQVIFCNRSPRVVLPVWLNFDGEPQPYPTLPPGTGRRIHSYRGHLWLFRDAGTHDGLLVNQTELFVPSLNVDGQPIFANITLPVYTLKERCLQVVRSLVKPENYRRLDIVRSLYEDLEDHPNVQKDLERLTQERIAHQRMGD
# [2] = target: T1, von Hippel-Lindau disease tumor suppressor/Bromodomain-containing protein 4 (Homo sapiens); assay: PROTAC activity at VHL/His-tagged BDR4 ET domain (1 to 470 residues) (unknown origin) transfected in MCF7 cells assessed as degradation by measuring fold change in remaining BRD4 level at 5 uM incubated for 24 hrs by immunoblotting analysis (reference value: […])
# [3] = target: T1, von Hippel-Lindau disease tumor suppressor/Bromodomain-containing protein 4 (Homo sapiens); assay: PROTAC activity at VHL/His-tagged BDR4 […] (unknown origin) transfected in MCF7 cells assessed as degradation by measuring fold change in remaining BRD4 level at 10 uM incubated for 12 hrs by immunoblotting analysis (reference value: […])
# [4] = target: T1, von Hippel-Lindau disease tumor suppressor/Bromodomain-containing protein 4 (Homo sapiens); assay: PROTAC activity at VHL/BDR4 ET domain in human MCF7 cells assessed as degradation by measuring fold change in remaining BRD4 level at 10 uM incubated for 24 hrs in presence of TAT by immunoblotting analysis relative to TAT/TAT-PROTAC
# Summary of the method: (§1)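 MCF7 cells are treated with PROTAC peptide (dose series, or 10 μM over a time course, or 10 μM with or without MG132 10 μM) for up to 24 h. Comparators are TAT, TAT-PiET, or TAT-PROTAC at 10 μM. BRD4 is measured by immunoblot, normalised to β-actin; three repeats.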
# [5] = target: T1, von Hippel-Lindau disease tumor suppressor/Bromodomain-containing protein 4 (Homo sapiens); assay: PROTAC activity at VHL/His-tagged BDR4 […] (unknown origin) transfected in MCF7 cells assessed as degradation by measuring fold change in remaining BRD4 level at 10 uM incubated for 24 hrs by immunoblotting analysis (reference value: […])
# [6] = target: T1, von Hippel-Lindau disease tumor suppressor/Bromodomain-containing protein 4 (Homo sapiens); assay: PROTAC activity at VHL/His-tagged BDR4 ET domain (601 to 683 residues) (unknown origin) transfected in MCF7 cells assessed as degradation by measuring fold change in remaining BRD4 level at 10 uM incubated for 24 hrs by immunoblotting analysis (reference value: […])
# [7] = target: T1, von Hippel-Lindau disease tumor suppressor/Bromodomain-containing protein 4 (Homo sapiens); assay: PROTAC activity at VHL/BDR4 ET domain in human MCF7 cells assessed as degradation by measuring fold change in remaining BRD4 level at 10 uM incubated for 24 hrs in presence of TAT-PiET by immunoblotting analysis relative to TAT/TAT-PROTAC; summary of the method: as §1
compound,measurement,setting,value
CC[C@H](C)[C@H](NC(=O)[C@H](Cc1ccc(O)cc1)NC(=O)[C@@H]1C[C@@H](O)CN1C(=O)[C@H](C)NC(=O)[C@@H](NC(=O)CCCCCNC(=O)[C@H](CCC(=O)O)NC(=O)CNC(=O)[C@H](CS)NC(=O)[C@H](CCCCN)NC(=O)[C@H](Cc1ccccc1)NC(=O)[C@H](CCCCN)NC(=O)[C@H](CCC(N)=O)NC(=O)[C@H](CC(N)=O)NC(=O)[C@H](CCCNC(=N)N)NC(=O)[C@H](CCCNC(=N)N)NC(=O)[C@H](CCCNC(=N)N)NC(=O)[C@H](CCCNC(=N)N)NC(=O)[C@H](CCC(N)=O)NC(=O)[C@H](CCCNC(=N)N)NC(=O)[C@H](CCCNC(=N)N)NC(=O)[C@H](CCCCN)NC(=O)[C@H](CCCCN)NC(=O)[C@H](CCCNC(=N)N)NC(=O)CNC(=O)[C@@H](N)Cc1ccc(O)cc1)[C@@H](C)CC)C(=O)O (H-YGRKKRRQRRRRNQKFKCGE[Ahx]IA[Hyp]YI-OH),fold change (FC),[1],0.78
same,fold change (FC),[2],1.09
same,fold change (FC),[3],0.99
same,fold change (FC),[4],0.63
same,fold change (FC),[5],0.91
same,fold change (FC),[6],0.47
same,fold change (FC),[7],0.84
